Data on 24 compounds can be found in ChEMBL document CHEMBL1123103, “Pyrimidinones. 1. 2-Amino-5-halo-6-aryl-4(3H)-pyrimidinones. Interferon-inducing antiviral agents” (1985).

The source made the active and inactive calls. The rule behind the calls is not given here.

The ED50 is the dose at which the effect has come halfway, by size or by number of responders.

Assay [1] has as its system Semliki Forest virus. The experiment in a line: Effective dose administered intraperitoneally againist Forest virus infected mice. It counts as functional, organism-based. In short, it runs like this: (§1)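 Drug was suspended in 0.9% NaCl or in a carboxymethylcellulose/polysorbate 80/benzyl alcohol/NaCl vehicle. Deaths were recorded daily for 6 days, with 24 mice per group. The ED50 is the minimal dose protecting 50% of mice, calculated by probit analysis.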

For another assay, the system named is Mus musculus. As to the kind of experiment: Evaluation for serum interferon response from a single 800 mg/kg intraperitoneal administration in vesicular stomatitis virus on […] cells; Range 10-50 units/mL. It counts as functional. In a few lines: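 Mice got a single ip 800 mg/kg dose. Blood was drawn 3, 6, 8 and 12 h later from five mice per group and pooled. Interferon titer was measured by plaque reduction with vesicular stomatitis virus on L929 cells. Titer is the reciprocal serum dilution cutting plaques by 50% versus untreated cultures. Peak response within 24 h was banded: ≥2000, ~500-1000, ~50-500, ~10-50 U/mL.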

The subject of the next assay is Human alphaherpesvirus 1. As to the kind of experiment: Intraperitoneal administration against herpes simplex virus type-1 (HSV-1) infected mice. In kind it is functional. In short, it runs like this: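 ICR or CD-1 mice got drug ip in saline as the total daily dose (mg/kg/day). It was split into doses at -40, -28, -20, -3 and +3 h relative to ip inoculation with 5.6×10^4 pfu HSV-1. Mice were followed for 22 days, 15/group. Protection index = (control mortality − treated mortality)/control mortality; >0.25 counted active. Only the lowest protective dose is recorded.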

In assay [2] the test system is Semliki Forest virus. As to the kind of experiment: Antiviral activity against Forest virus (SFV). In kind it is functional. In short, it runs like this: (§2)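 ICR or CD-1 mice of both sexes got one drug dose by the route in the line (ip, po or sc). The drug was a suspension in 0.9% NaCl or in a CMC/polysorbate 80/benzyl alcohol/NaCl vehicle. […] Deaths were recorded daily for 6 days, 24 mice/group. ED50 is the minimal dose protecting 50% of mice, by probit analysis.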

The test system of assay [3] is Semliki Forest virus. As to the kind of experiment: Effective dose administered perorally againist Forest virus infected mice. It counts as functional. To be noted: po. In a few lines: as §2
The test system of assay [4] is Semliki Forest virus. As to the kind of experiment: Effective dose administered perorally against Forest virus infected mice. In kind it is functional, organism-based. In short, it runs like this: as §1
In assay [5] the test system is Semliki Forest virus. The experiment in a line: Effective dose administered subcutaneously against Forest virus infected mice. It counts as functional, organism-based. In a few lines: as §1
Assay [6] has as its system Semliki Forest virus. As to the kind of experiment: Effective dose administered subcutaneously againist Forest virus infected mice. Conditions: sc. In kind it is functional. In a few lines:
as §2

For `COc1cccc(-c2nc(N)nc(O)c2Cl)c1OC`, the ED50 result in the assay with Semliki Forest virus [1] is “inactive”.

On to `Nc1cccc(-c2nc(N)nc(O)c2Br)c1`, for which the ED50 entry with Semliki Forest virus [1] is “inactive”.

Turning to `CCCOc1cccc(-c2nc(N)nc(O)c2Cl)c1`, in the assay on Mus musculus, the IFN stood at 10 units/mL. Besides, the Protection index with Human alphaherpesvirus 1 came out at 0.13. Besides, the ED50 is 40 mg/kg with Semliki Forest virus [2] and greater than 400 mg/kg in the assay with Semliki Forest virus [3].

Take `Nc1nc(O)c(I)c(-c2ccoc2)n1`: the ED50 entry in the assay with Semliki Forest virus [4] and in the assay on Semliki Forest virus [5] was “inactive” each time. Further, the ED50 with Semliki Forest virus [2] is greater than 400 mg/kg.

Take `COc1cccc(-c2nc(N)nc(O)c2I)c1OC`: in the assay with Semliki Forest virus [1], the ED50 entry was “inactive”.

In the case of `N#Cc1ccc(-c2nc(N)nc(O)c2I)cc1`, the ED50 result in the assay on Semliki Forest virus [1] was “inactive”. This compound came in with a Protection index in the assay on Human alphaherpesvirus 1 of 0.

In the case of `Nc1nc(O)c(Cl)c(-c2ccc(O)cc2)n1`, the ED50 result with Semliki Forest virus [4] and in the assay with Semliki Forest virus [5] was “inactive” in each case. In the assay with Semliki Forest virus [2], this compound gave an ED50 greater than 400 mg/kg.

With `Cc1ccc(-c2nc(N)nc(O)c2Br)cc1`, the IFN in the assay on Mus musculus is reported as 10 units/mL. The 50% effect level in the assay with Semliki Forest virus [2] (ED50) was put at a dose of 200 mg/kg.

Regarding `CCCOc1cccc(-c2nc(N)nc(O)c2Br)c1`, the IFN in the assay on Mus musculus was 10 units/mL. Moreover, the ED50 is greater than 400 mg/kg in the assay on Semliki Forest virus [6], 100 mg/kg in the assay on Semliki Forest virus [2] and greater than 400 mg/kg with Semliki Forest virus [3]. The Protection index in the assay with Human alphaherpesvirus 1 is on record as 0.4.

As for `Nc1nc(O)c(Cl)c(-c2cccc(I)c2)n1`, the ED50 entry in the assay on Semliki Forest virus [1] is “inactive”.

With `Nc1nc(O)c(Br)c(-c2ccc(OCc3ccccc3)cc2)n1`, the ED50 entry with Semliki Forest virus [1] is “inactive”.

Turning to `Nc1nc(O)c(Br)c(-c2c(F)cc(F)cc2F)n1`, in the assay on Semliki Forest virus [1], the ED50 result was “inactive”. Further, the Protection index in the assay on Human alphaherpesvirus 1 was 0.

For `Nc1nc(O)c(Br)c(-c2cc(Br)c(O)c(Br)c2)n1`, the ED50 result with Semliki Forest virus [1] is “inactive”.

In turn, `CCCOc1cccc(-c2nc(N)nc(O)c2I)c1` registered an IFN in the assay on Mus musculus of 10 units/mL. In the assay with Human alphaherpesvirus 1, the Protection index was determined as 0. In addition, it took a dose of 100 mg/kg to reach the 50% effect level in the assay on Semliki Forest virus [2] (ED50).

`Nc1nc(O)c(I)c(-c2c(F)cc(F)cc2F)n1`: the ED50 result in the assay with Semliki Forest virus [1] was “inactive”. In the assay on Human alphaherpesvirus 1, this compound yielded a Protection index of 0.

In the case of `Nc1nc(O)c(I)c(-c2ccc(-c3ccccc3)cc2)n1`, the ED50 result in the assay on Semliki Forest virus [4], in the assay with Semliki Forest virus [5] and in the assay on Semliki Forest virus [1] was “inactive” each time.

With `COc1ccc(-c2nc(N)nc(O)c2I)cc1`, the ED50 entry in the assay on Semliki Forest virus [4] and in the assay with Semliki Forest virus [5] was “inactive” in each case. This compound showed an ED50 in the assay on Semliki Forest virus [2] greater than 400 mg/kg.

As to `CC(C)(C)c1ccc(-c2nc(N)nc(O)c2I)cc1`, the ED50 entry in the assay with Semliki Forest virus [4], with Semliki Forest virus [5] and with Semliki Forest virus [1] was “inactive” throughout.

In the case of `CN(C)c1ccc(-c2nc(N)nc(O)c2Br)cc1`, the ED50 entry in the assay with Semliki Forest virus [4], with Semliki Forest virus [5] and in the assay with Semliki Forest virus [1] was “inactive” each time. In addition, the Protection index with Human alphaherpesvirus 1 was determined as 0.13.

Regarding `Nc1nc(O)c(Br)c(-c2cccc(O)c2)n1`, in the assay on Semliki Forest virus [1], the ED50 entry is “inactive”. In the assay with Human alphaherpesvirus 1, the Protection index came out at 0.

With `CC(C)(C)c1ccc(-c2nc(N)nc(O)c2Br)cc1`, the ED50 entry with Semliki Forest virus [4], in the assay with Semliki Forest virus [5] and in the assay on Semliki Forest virus [1] was “inactive” each time.

As to `Nc1nc(O)c(Br)c(-c2ccc3ccccc3c2)n1`, the ED50 entry in the assay on Semliki Forest virus [4] and with Semliki Forest virus [5] was “inactive” throughout. The median effective dose (ED50) in the assay with Semliki Forest virus [2] is greater than 400 mg/kg.

With `Nc1nc(O)c(I)c(-c2ccc3ccccc3n2)n1`, the ED50 entry in the assay on Semliki Forest virus [4], with Semliki Forest virus [5] and in the assay on Semliki Forest virus [1] was “inactive” each time.

As for `Nc1nc(O)c(Br)c(-c2cc(Cl)cc(Cl)c2)n1`, in the assay with Mus musculus, the IFN is 10 units/mL. Moreover, the ED50 in the assay with Semliki Forest virus [6] was greater than 400 mg/kg; with Semliki Forest virus [2], 245 mg/kg; with Semliki Forest virus [3], greater than 400 mg/kg.
